Reference: ChEMBL document CHEMBL1123783, “Synthesis and anticonvulsant activity of analogues of 4-amino-N-(1-phenylethyl)benzamide” (J Med Chem, 1987)

Legend:
Mus musculus [1] = test: Compound was evaluated for toxicity by rotarod assay method after 30 minutes at a dose of 300 mg/kg; type: organism-based; parameters: dose 300 mg/kg; conditions: in vivo, 0.5 h
How it was run: (§1)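 Male Carworth Farms number-one mice received test compound intraperitoneally in 30% polyethylene glycol 400 at 30, 100 and 300 mg/kg, with 600 mg/kg in some cases. Neurological deficit was read at 30 min or 4 h after dosing on a 1-in.-diameter knurled plastic rod turning at 6 rpm. Toxicity was scored as failure to stay on the rod for 1 min.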

Mus musculus [2] = test: Compound was evaluated for anticonvulsant activity against maximal electric shock (MES) induced convulsions after 4 hr; C indicates no activity at 300 mg/kg.; type: functional, organism-based; parameters: dose 300 mg/kg
Mus musculus [3] = test: Compound was evaluated for toxicity by rotarod assay method after 4 hr; C indicates no activity at 300 mg/kg.; type: organism-based; parameters: dose 300 mg/kg; conditions: in vivo; how it was run: as §1
Mus musculus [4] = test: Compound was evaluated for anticonvulsant activity against subcutaneous pentylenetetrazole-induced convulsions after 30 minutes; C indicates no activity at 300 mg/kg.; type: functional, organism-based; parameters: dose 300 mg/kg
How it was run: (§2)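 Male Carworth Farms number-one mice were dosed ip in 30% PEG 400, at 30, 100 or 300 mg/kg (sometimes 600 mg/kg). Pentylenetetrazole, 85 mg/kg as a 0.5% solution, was injected subcutaneously in the posterior midline. Protection meant no episode of clonic spasms lasting at least 5 s during a 30-min observation period.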

Mus musculus [5] = test: Compound was evaluated for anticonvulsant activity against subcutaneous pentylenetetrazole-induced convulsions after 4 hr; C indicates no activity at 300 mg/kg.; type: functional, organism-based; parameters: dose 300 mg/kg; how it was run: as §2
Mus musculus [6] = test: Compound was evaluated for anticonvulsant activity against maximal electric shock (MES) induced convulsions after 30 minutes; C indicates no activity at 300 mg/kg.; type: functional, organism-based; parameters: dose 300 mg/kg
Mus musculus [7] = species: Mus musculus; test: Compound was evaluated for anticonvulsant activity against maximal electric shock induced seizures; type: functional
How it was run: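 Male Carworth Farms number-one mice received the compound ip in 30% polyethylene glycol 400 before maximal electroshock testing, at several dose levels. The median effective dose (ED50) was obtained by the graphical method.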

Mus musculus [8] = test: Compound was evaluated for toxicity by rotarod assay method after 30 minutes at a dose of 100 mg/kg; type: organism-based; parameters: dose 100 mg/kg; conditions: in vivo, 0.5 h; how it was run: as §1
Mus musculus [9] = test: Compound was evaluated for anticonvulsant activity against maximal electric shock (MES) induced convulsions after 30 minutes at a dose of 30 mg/kg; type: functional
[10] = Protective index is the ratio of TD50 to ED50; type: ADME; conditions: for selectivity ratio: read-out: Protective index
How it was run: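 Protective index was calculated as rotorod TD50 divided by anti-MES ED50. Both were graphical median doses from ip dosing in 30% PEG 400 in male Carworth Farms mice.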

[11] = Compound was evaluated for anticonvulsant activity by rotarod procedure; type: ADME, organism-based; conditions: mouse, in vivo
How it was run: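 Male Carworth Farms mice were dosed ip in 30% PEG 400 and then placed on a knurled plastic rod 1 in. in diameter, rotating at 6 rpm. Neurotoxicity was failure to stay on the rod for 1 min. TD50 was derived graphically.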

Mus musculus [12] = test: Compound was evaluated for anticonvulsant activity against subcutaneous pentylenetetrazole-induced convulsions after 30 minutes at a dose of 300 mg/kg; type: functional; how it was run: as §2
Mus musculus [13] = test: Compound was evaluated for anticonvulsant activity against maximal electric shock (MES) induced convulsions after 4 hr at a dose of 300 mg/kg; type: functional
Mus musculus [14] = test: Compound was evaluated for anticonvulsant activity against maximal electric shock (MES) induced convulsions after 30 minutes at a dose of 100 mg/kg; type: functional
Mus musculus [15] = test: Compound was evaluated for anticonvulsant activity against subcutaneous pentylenetetrazole-induced convulsions; type: functional; conditions: sc; how it was run: as §2
Mus musculus [16] = test: Compound was evaluated for anticonvulsant activity against subcutaneous pentylenetetrazole-induced convulsions after 4 hr at a dose of 100 mg/kg; type: functional; how it was run: as §2
Mus musculus [17] = test: Compound was evaluated for toxicity by rotarod assay method after 30 minutes; C indicates no activity at 300 mg/kg.; type: organism-based; parameters: dose 300 mg/kg; conditions: in vivo, 0.5 h; how it was run: as §1
Mus musculus [18] = test: Compound was evaluated for anticonvulsant activity against maximal electric shock (MES) induced convulsions after 30 minutes;C is inactive at 300 mg/kg.; type: functional, organism-based; parameters: dose 300 mg/kg
Mus musculus [19] = test: Compound was evaluated for anticonvulsant activity against subcutaneous pentylenetetrazole-induced convulsions after 4 hr; C is inactive at 300 mg/kg.; type: functional, organism-based; parameters: dose 300 mg/kg; how it was run: as §2
Mus musculus [20] = test: Compound was evaluated for toxicity by rotarod assay method after 4 hr; C is inactive at 300 mg/kg.; type: organism-based; parameters: dose 300 mg/kg; conditions: in vivo; how it was run: as §1
Mus musculus [21] = test: Compound was evaluated for toxicity by rotarod assay method after 30 minutes; C is inactive at 300 mg/kg.; type: organism-based; parameters: dose 300 mg/kg; conditions: in vivo, 0.5 h; how it was run: as §1
Mus musculus [22] = test: Compound was evaluated for anticonvulsant activity against maximal electric shock (MES) induced convulsions after 4 hr; C is inactive at 300 mg/kg.; type: functional, organism-based; parameters: dose 300 mg/kg
Mus musculus [23] = test: Compound was evaluated for anticonvulsant activity against subcutaneous pentylenetetrazole-induced convulsions after 30 minutes;C is inactive at 300 mg/kg.; type: functional, organism-based; parameters: dose 300 mg/kg; how it was run: as §2
Mus musculus [24] = test: Compound was evaluated for anticonvulsant activity against subcutaneous pentylenetetrazole-induced convulsions after 30 minutes; E indicates no activity at 30 mg/kg.; type: functional, organism-based; parameters: dose 30 mg/kg; how it was run: as §2
Mus musculus [25] = test: Compound was evaluated for anticonvulsant activity against subcutaneous pentylenetetrazole-induced convulsions after 4 hr; E indicates no activity at 30 mg/kg.; type: functional, organism-based; parameters: dose 30 mg/kg; how it was run: as §2
Mus musculus [26] = test: Compound was evaluated for toxicity by rotarod assay method after 4 hr; E indicates no activity at 30 mg/kg.; type: organism-based; parameters: dose 30 mg/kg; conditions: in vivo; how it was run: as §1
Mus musculus [27] = test: Compound was evaluated for anticonvulsant activity against maximal electric shock (MES) induced convulsions after 4 hr; E indicates no activity at 30 mg/kg.; type: functional, organism-based; parameters: dose 30 mg/kg
Mus musculus [28] = test: Compound was evaluated for toxicity by rotarod assay method after 4 hr at a dose of 300 mg/kg; type: organism-based; parameters: dose 300 mg/kg; conditions: in vivo; how it was run: as §1
Mus musculus [29] = test: Compound was evaluated for anticonvulsant activity against maximal electric shock (MES) induced convulsions after 4 hr at a dose of 100 mg/kg; type: functional
Mus musculus [30] = test: Compound was evaluated for anticonvulsant activity against subcutaneous pentylenetetrazole-induced convulsions after 4 hr at a dose of 300 mg/kg; type: functional; how it was run: as §2

Structure (SMILES)	Toxicity (Mus musculus [1])	Activity (Mus musculus [2])	Toxicity (Mus musculus [3])	Activity (Mus musculus [4])	Activity (Mus musculus [5])	ED50 (Mus musculus [7]) [mg/kg]	Toxicity (Mus musculus [8])	selectivity ratio [10]	TD50 [11] [mg/kg]	Activity (Mus musculus [14])	ED50 (Mus musculus [15]) [mg/kg]	further results
CCOC(=O)C(=O)Nc1ccc(C(=O)NC(C)c2ccccc2)cc1 (configuration not stated)	2	No activity at 300 mg/kg	No activity at 300 mg/kg	No activity at 300 mg/kg	No activity at 300 mg/kg	–	–	–	–	–	–	Activity (Mus musculus [6]): No activity at 300 mg/kg
CC(NCc1ccc(N)cc1)c1ccccc1 (configuration not stated)	–	No activity at 300 mg/kg	No activity at 300 mg/kg	No activity at 300 mg/kg	No activity at 300 mg/kg	11.1	3	1.4	15.5	–	–	Activity (Mus musculus [9]): 4
CCCCC(NC(=O)c1ccc(N)cc1)c1ccccc1 (configuration not stated)	2	–	No activity at 300 mg/kg	–	No activity at 300 mg/kg	73.7	–	–	332	3	161	Activity (Mus musculus [12]): 2; Activity (Mus musculus [13]): 2; Protective index [10]: 2.06
COc1ccc(C(C)NC(=O)c2ccc(N)cc2)cc1 (configuration not stated)	–	No activity at 300 mg/kg	No activity at 300 mg/kg	No activity at 300 mg/kg	–	–	–	–	–	–	–	Activity (Mus musculus [16]): 3; Toxicity (Mus musculus [17]): No activity at 300 mg/kg; Activity (Mus musculus [6]): No activity at 300 mg/kg
CN(C)c1ccc(C(=O)NCCc2ccccc2)cc1	–	–	–	–	–	–	–	–	–	–	–	Activity (Mus musculus [18]): No activity at 300 mg/kg; Activity (Mus musculus [19]): No activity at 300 mg/kg; Toxicity (Mus musculus [20]): No activity at 300 mg/kg; Toxicity (Mus musculus [21]): No activity at 300 mg/kg; Activity (Mus musculus [22]): No activity at 300 mg/kg; Activity (Mus musculus [23]): No activity at 300 mg/kg
CC(NCc1cccc(N)c1)c1ccccc1 (configuration not stated)	2	No activity at 300 mg/kg	No activity at 300 mg/kg	No activity at 300 mg/kg	No activity at 300 mg/kg	32.4	–	1.53	49.7	3	–	–
CCCC(NC(=O)c1ccc(N)cc1)c1ccccc1 (configuration not stated)	–	–	No activity at 300 mg/kg	No activity at 300 mg/kg	No activity at 300 mg/kg	93.9	–	4.03	378	3	78.8	Toxicity (Mus musculus [17]): No activity at 300 mg/kg; Activity (Mus musculus [13]): 2; Protective index [10]: 4.8
Cc1ccc(C(C)NC(=O)c2ccc(N)cc2)cc1 (configuration not stated)	–	–	–	–	–	–	–	–	–	–	–	Activity (Mus musculus [18]): No activity at 300 mg/kg; Activity (Mus musculus [19]): No activity at 300 mg/kg; Toxicity (Mus musculus [20]): No activity at 300 mg/kg; Toxicity (Mus musculus [21]): No activity at 300 mg/kg; Activity (Mus musculus [22]): No activity at 300 mg/kg; Activity (Mus musculus [23]): No activity at 300 mg/kg
CC(NC(=O)c1ccc(CN(C)C)cc1)c1ccccc1 (configuration not stated)	–	–	–	–	–	13	3	2.63	34.3	–	–	Activity (Mus musculus [24]): No activity at 30 mg/kg; Activity (Mus musculus [25]): No activity at 30 mg/kg; Toxicity (Mus musculus [26]): No activity at 30 mg/kg; Activity (Mus musculus [27]): No activity at 30 mg/kg; Activity (Mus musculus [9]): 4
CCC(NC(=O)c1ccc(N)cc1)c1ccccc1 (configuration not stated)	–	–	–	–	–	54.3	3	1.76	95.4	3	54.1	Activity (Mus musculus [12]): 2; Toxicity (Mus musculus [28]): 2; Activity (Mus musculus [29]): 3; Activity (Mus musculus [30]): 2
